Data reported in ChEMBL document CHEMBL4480373, “Neuropilin-1 peptide-like ligands with proline mimetics, tested using the improved chemiluminescence affinity detection method” (Medchemcomm, 2019).
Square brackets hold non-standard residues; d marks the D form. Peptide text beside a SMILES is read from it. Oic = O=C(O)[C@@H]1C[C@@H]2CCCC[C@@H]2N1; Hyp = O=C(O)[C@@H]1C[C@@H](O)CN1; Pip(4-aza) = O=C(O)[C@@H]1CNCCN1; hArg = N=C(N)NCCCC[C@H](N)C(=O)O; Tic = O=C(O)[C@@H]1Cc2ccccc2CN1; ΔPro = O=C(O)[C@@H]1C=CCN1; Aze = O=C(O)[C@@H]1CCN1; Dab = NCC[C@H](N)C(=O)O

What was measured:
Neuropilin-1 [1] = target: T1, Neuropilin-1 (Homo sapiens, UniProt O14786); test: Inhibition of human biotinylated VEGF-A165 binding to recombinant human NRP1 receptor at 50 uM after 2 hrs by chemiluminescence analysis relative to control
Method in brief: (§1)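 Wells coated overnight at 4 °C with recombinant human NRP-1 (200 ng/well), blocked with 0.5% BSA/PBS. Peptide in PBS and biotinylated human VEGF-A165 (400 ng/mL, in PBS with 4 µg/mL heparin) incubated 2 h at room temperature. Detection by streptavidin-HRP and luminol chemiluminescence. Controls: ligand only (positive) and uncoated wells (negative). % inhibition calculated from these. IC50 by nonlinear regression.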

Neuropilin-1 [2] = target: T1, Neuropilin-1; test: Inhibition of human biotinylated VEGF-A165 binding to recombinant human NRP1 receptor after 2 hrs by chemiluminescence analysis; method in brief: as §1
Neuropilin-1 [3] = target: T1, Neuropilin-1; test: Inhibition of human biotinylated VEGF-A165 binding to recombinant human NRP1 receptor at 10 uM after 2 hrs by chemiluminescence analysis relative to control; method in brief: as §1
Neuropilin-1 [4] = target: T1, Neuropilin-1; test: Inhibition of human biotinylated VEGF-A165 binding to recombinant human NRP1 receptor at 1 uM after 2 hrs by chemiluminescence analysis relative to control; method in brief: as §1
Neuropilin-1 [5] = target: T1, Neuropilin-1; test: Inhibition of human biotinylated VEGF-A165 binding to recombinant human NRP1 receptor at 2.5 uM after 2 hrs by chemiluminescence analysis relative to control; method in brief: as §1
Neuropilin-1 [6] = target: T1, Neuropilin-1; test: Inhibition of human biotinylated VEGF-A165 binding to recombinant human NRP1 receptor at 100 uM after 2 hrs by chemiluminescence analysis relative to control; method in brief: as §1
Neuropilin-1 [7] = target: T1, Neuropilin-1; test: Inhibition of human biotinylated VEGF-A165 binding to recombinant human NRP1 receptor at 25 uM after 2 hrs by chemiluminescence analysis relative to control; method in brief: as §1
Neuropilin-1 [8] = target: T1, Neuropilin-1; test: Inhibition of human biotinylated VEGF-A165 binding to recombinant human NRP1 receptor at 5 uM after 2 hrs by chemiluminescence analysis relative to control; method in brief: as §1
[9] = Half life in human plasma at 1 umol/ml up to 96 hrs by RP-HPLC and LC/MS analysis; format: ADME, cell-free
Method in brief: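 Citrate plasma pooled from four healthy donors, stored at –80 °C, preactivated 20 min at 37 °C with shaking. Aqueous peptide stock diluted into plasma to ~1 µmol/mL final and incubated 0–96 h. Aliquots quenched with equal volume 98% ethanol, centrifuged, supernatant lyophilized, reconstituted in water, analysed by RP-HPLC (LC-MS for selected samples). Half-life obtained by nonlinear regression.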

[10] = target: Neuropilin-1 (Rattus norvegicus) (UniProt Q9QWJ9); test: Inhibition of human biotinylated VEGF-A165 binding to Fc-tagged recombinant rat NRP1 receptor at 10 uM after 2 hrs by colorimetric analysis relative to control
[11] = target: Neuropilin-1 (Rattus norvegicus) (UniProt Q9QWJ9); test: Inhibition of human biotinylated VEGF-A165 binding to Fc-tagged recombinant rat NRP1 receptor at 3 uM after 2 hrs by colorimetric analysis relative to control
[12] = target: Neuropilin-1 (Rattus norvegicus) (UniProt Q9QWJ9); test: Inhibition of human biotinylated VEGF-A165 binding to Fc-tagged recombinant rat NRP1 receptor at 1 uM after 2 hrs by colorimetric analysis relative to control
Neuropilin-1 [13] = target: Neuropilin-1 (Rattus norvegicus, UniProt Q9QWJ9); test: Inhibition of human biotinylated VEGF-A165 binding to Fc-tagged recombinant rat NRP1 receptor after 2 hrs by colorimetric analysis
[14] = target: Neuropilin-1 (Rattus norvegicus) (UniProt Q9QWJ9); test: Inhibition of human biotinylated VEGF-A165 binding to Fc-tagged recombinant rat NRP1 receptor at 0.3 uM after 2 hrs by colorimetric analysis relative to control
[15] = target: Neuropilin-1 (Rattus norvegicus) (UniProt Q9QWJ9); test: Inhibition of human biotinylated VEGF-A165 binding to Fc-tagged recombinant rat NRP1 receptor at 0.1 uM after 2 hrs by colorimetric analysis relative to control

T1 sequence (O14786 whole entry): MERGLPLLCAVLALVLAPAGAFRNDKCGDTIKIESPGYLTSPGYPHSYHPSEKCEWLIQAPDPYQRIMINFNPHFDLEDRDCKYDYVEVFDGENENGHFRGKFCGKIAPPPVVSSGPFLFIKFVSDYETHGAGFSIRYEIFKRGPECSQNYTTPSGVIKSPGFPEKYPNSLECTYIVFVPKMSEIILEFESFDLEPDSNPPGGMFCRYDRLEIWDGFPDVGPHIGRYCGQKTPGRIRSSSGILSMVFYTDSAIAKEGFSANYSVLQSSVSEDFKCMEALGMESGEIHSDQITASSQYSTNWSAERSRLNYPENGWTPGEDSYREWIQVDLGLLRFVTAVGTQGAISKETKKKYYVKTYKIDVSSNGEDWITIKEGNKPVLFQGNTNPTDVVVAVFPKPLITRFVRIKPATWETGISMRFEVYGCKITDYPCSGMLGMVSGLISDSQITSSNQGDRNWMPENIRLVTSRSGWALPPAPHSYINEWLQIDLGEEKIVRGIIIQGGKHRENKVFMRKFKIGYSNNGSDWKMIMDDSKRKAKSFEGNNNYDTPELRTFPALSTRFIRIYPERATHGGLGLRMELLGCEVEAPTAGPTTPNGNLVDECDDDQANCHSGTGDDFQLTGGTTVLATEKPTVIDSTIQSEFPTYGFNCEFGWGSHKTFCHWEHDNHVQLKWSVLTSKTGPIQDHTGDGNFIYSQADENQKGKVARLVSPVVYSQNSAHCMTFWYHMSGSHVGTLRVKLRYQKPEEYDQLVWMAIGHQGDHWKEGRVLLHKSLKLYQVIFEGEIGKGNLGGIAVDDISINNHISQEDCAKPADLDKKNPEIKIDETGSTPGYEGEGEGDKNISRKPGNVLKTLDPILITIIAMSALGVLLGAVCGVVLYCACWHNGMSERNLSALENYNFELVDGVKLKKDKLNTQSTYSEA

Row | Molecule | inhibition (Neuropilin-1 [1]) | IC50 (Neuropilin-1 [2]; read-out: IC50) | inhibition (Neuropilin-1 [3]) | inhibition (Neuropilin-1 [4]) | inhibition (Neuropilin-1 [5]) | inhibition (Neuropilin-1 [6]) | inhibition (Neuropilin-1 [7]) | inhibition (Neuropilin-1 [8]) | half-life at 1000 µM [9] | inhibition [10] | inhibition [11] | inhibition [12] | IC50 (Neuropilin-1 [13]) | inhibition [14] | IC50 (Neuropilin-1 [2]; read-out: pIC50 (converted)) | inhibition [15]
1 | N=C(N)NCCCC[C@H](N)C(=O)NCCCC[C@H](N)C(=O)N[C@@H](CCN)C(=O)N1C[C@H](O)C[C@H]1C(=O)N[C@@H](CCCNC(=N)N)C(=O)O (H-K(hArg)[Dab][Hyp]R-OH) | 76% | 9.2 µM | 54.3% | 22.5% | 22.3% | 78.6% | 67.3% | 36% |  |  |  |  |  |  |  | 
2 | N=C(N)NCCCC[C@H](N)C(=O)NCCCC[C@H](N)C(=O)N1CCC[C@H]1C(=O)N1CCC[C@H]1C(=O)N[C@@H](CCCNC(=N)N)C(=O)O (H-K(hArg)PPR-OH) | 67.9% | 20.9 µM | 37.1% |  |  | 77% | 54.1% |  |  | 92.2% | 79% | 41.4% | 1 µM | 4.7% |  | 
3 | H-ATWLPPR-OH | 43.8% | 84.1 µM | 30.8% |  |  | 58.2% | 35% |  |  |  |  |  |  |  | 83.2 µM | 
4 | N=C(N)NCCCC[C@H](N)C(=O)NCCCC[C@H](N)C(=O)N1CCNC[C@H]1C(=O)N1CCNC[C@H]1C(=O)N[C@@H](CCCNC(=N)N)C(=O)O (H-K(hArg)[Pip(4-aza)][Pip(4-aza)]R-OH) | 63.3% | 16 µM | 45% |  |  | 70.8% | 58.7% |  |  |  |  |  |  |  |  | 
5 | N=C(N)NCCCC[C@H](N)C(=O)NCCCC[C@H](N)C(=O)N[C@@H](CCN)C(=O)N1CCNC[C@H]1C(=O)N[C@@H](CCCNC(=N)N)C(=O)O (H-K(hArg)[Dab][Pip(4-aza)]R-OH) | 46% | 80.5 µM | 20.8% |  |  | 51.8% | 34.8% |  |  |  |  |  |  |  |  | 
6 | N=C(N)NCCCC[C@H](N)C(=O)NCCCC[C@H](N)C(=O)N[C@@H](CCN)C(=O)N1CCC[C@H]1C(=O)N[C@@H](CCCNC(=N)N)C(=O)O (H-K(hArg)[Dab]PR-OH) | 76.6% | 8.9 µM | 58.6% | 13.8% | 31.4% | 79.8% | 70.4% | 43.7% |  | 99.6% | 92.8% | 83.7% | 0.2 µM | 59.6% |  | 35.8%
7 | N=C(N)NCCCC[C@H](N)C(=O)NCCCC[C@H](N)C(=O)N[C@@H](CCN)C(=O)N1Cc2ccccc2C[C@H]1C(=O)N[C@@H](CCCNC(=N)N)C(=O)O (H-K(hArg)[Dab][Tic]R-OH) | 17.2% | > 100 µM | 31.5% |  |  | 0% | 35% |  |  |  |  |  |  |  |  | 
8 | N=C(N)NCCCC[C@H](N)C(=O)NCCCC[C@H](N)C(=O)N[C@@H](CCN)C(=O)N1CC=C[C@H]1C(=O)N[C@@H](CCCNC(=N)N)C(=O)O (H-K(hArg)[Dab][ΔPro]R-OH) | 84.4% | 4.3 µM | 70.7% | 29.9% | 44.8% | 87.1% | 78.1% | 58% | 51.1 h |  |  |  |  |  |  | 

Now from value to molecule:

Row | inhibition (Neuropilin-1 [1]) | IC50 (Neuropilin-1 [2]; read-out: IC50) | inhibition (Neuropilin-1 [3]) | inhibition (Neuropilin-1 [4]) | inhibition (Neuropilin-1 [5]) | inhibition (Neuropilin-1 [6]) | inhibition (Neuropilin-1 [7]) | inhibition (Neuropilin-1 [8]) | half-life at 1000 µM [9] | inhibition [10] | inhibition [11] | inhibition [12] | IC50 (Neuropilin-1 [13]) | inhibition [14] | IC50 (Neuropilin-1 [2]; read-out: pIC50 (converted)) | inhibition [15] | Molecule
9 | 79.5% | 2.3 µM | 63.4% | 37.7% | 50.9% | 83% | 77.7% | 52.3% | 54.9 h |  |  |  |  |  |  |  | N=C(N)NCCCC[C@H](N)C(=O)NCCCC[C@H](N)C(=O)N[C@@H](CCN)C(=O)N1[C@H](C(=O)N[C@@H](CCCNC(=N)N)C(=O)O)C[C@@H]2CCCC[C@@H]21 (H-K(hArg)[Dab][Oic]R-OH)
10 | 53.6% | 48.6 µM | 30% |  |  | 59.9% | 41.9% |  |  |  |  |  |  |  |  |  | N=C(N)NCCCC[C@H](N)C(=O)NCCCC[C@H](N)C(=O)N1CC[C@H]1C(=O)N1CC[C@H]1C(=O)N[C@@H](CCCNC(=N)N)C(=O)O (H-K(hArg)[Aze][Aze]R-OH)
11 | 72.2% | 14 µM | 45.4% |  |  | 79.3% | 61.3% |  |  |  |  |  |  |  |  |  | N=C(N)NCCCC[C@H](N)C(=O)NCCCC[C@H](N)C(=O)N1CC=C[C@H]1C(=O)N1CC=C[C@H]1C(=O)N[C@@H](CCCNC(=N)N)C(=O)O (H-K(hArg)[ΔPro][ΔPro]R-OH)
12 | 63.1% | 21.3 µM | 36.7% |  |  | 71.7% | 56.8% |  |  |  |  |  |  |  |  |  | N=C(N)NCCCC[C@H](N)C(=O)NCCCC[C@H](N)C(=O)N1C[C@H](O)C[C@H]1C(=O)N1C[C@H](O)C[C@H]1C(=O)N[C@@H](CCCNC(=N)N)C(=O)O (H-K(hArg)[Hyp][Hyp]R-OH)
13 | 77.6% | 7.2 µM | 53.4% | 32.9% | 42.1% | 83.6% | 68.2% | 47.8% |  |  |  |  |  |  |  |  | N=C(N)NCCCC[C@H](N)C(=O)NCCCC[C@H](N)C(=O)N1[C@H](C(=O)N2[C@H](C(=O)N[C@@H](CCCNC(=N)N)C(=O)O)C[C@@H]3CCCC[C@@H]32)C[C@@H]2CCCC[C@@H]21 (H-K(hArg)[Oic][Oic]R-OH)
14 | 75.8% | 11.7 µM | 49.6% | 7.7% | 12.9% | 78.8% | 69.1% | 30.1% |  |  |  |  |  |  | 10.7 µM |  | N=C(N)NCCCC[C@H](N)C(=O)NCCCC[C@H](N)C(=O)N[C@@H](CCN)C(=O)N1CC[C@H]1C(=O)N[C@@H](CCCNC(=N)N)C(=O)O (H-K(hArg)[Dab][Aze]R-OH)
15 | 40.7% | > 100 µM | 24.7% |  |  | 45.2% | 31.4% |  |  |  |  |  |  |  |  |  | N=C(N)NCCCC[C@H](N)C(=O)NCCCC[C@H](N)C(=O)N1Cc2ccccc2C[C@H]1C(=O)N1Cc2ccccc2C[C@H]1C(=O)N[C@@H](CCCNC(=N)N)C(=O)O (H-K(hArg)[Tic][Tic]R-OH)
